High-throughput results: PubChem, several laboratories
PDI inh – PDI (human) enzyme inhibition | inhibition, % at 10 µM | P07237 | PDI insulin aggregation turbidity, A650, 90 min | 0.052% of 350,000 active;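 active = mean inhibition across replicates of 30% or more, whatever share of single replicates reach that level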
CAL PDZ FP-1 – blocks peptide binding to human CAL PDZ domain; Q9HD26; purified CAL PDZ, TMR-peptide fluorescence polarization, 1 h; inhibition, % at 20 µM; 0.02% of 330,000 active; AID 504414;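 active = highest replicate inhibition of at least 40%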
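material = purified tagged CAL PDZ domain construct (CerCALP) | compound dosing = 20 µM, one dose | times = 1 h at RT | measured by = fluorescence polarization from S- and P-plane intensities, G-factor corrected | read-out = inhibition from polarization loss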
CAL PDZ FP-2 – inhibitors of human CAL PDZ peptide binding. 0.92% of 300,000 active. purified CAL PDZ, TMR-peptide fluorescence polarization, 1 h. Q9HD26. inhibition, % at 24.9 µM;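 active = mean inhibition of at least 30% with at least half of replicates also reaching 30%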
Rin1 Abl inh – inhibitors of human Rin1-Abl protein interaction | 0.4% of 360,000 active | inhibition, % at 7.35 µM | TR-FRET Rin1/Abl binding, biochemical | P00519+Q13671; in the data active = inhibition above about 5%, passing the limit was not always enough
ERAP1 inh – inhibitors of human ERAP1 aminopeptidase; Q9NZ08; recombinant ERAP1, Leu-AMC fluorescence, 60 min; inhibition, % at 10.7 µM; 0.15% of 340,000 active;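 active = mean replicate inhibition of at least 30%, or all replicates individually reaching that 30% level; inactive = mean below 30% and not every replicate reaching it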
ERp5 inh – ERp5 (human) disulfide isomerase inhibition | ERp5 insulin aggregation, absorbance 650 nm, 90 min | inhibition, % at 9.99 µM | 0.05% of 350,000 active | AID 651711;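 active = mean replicate inhibition above about 25%, with every replicate also reaching it, limit read from the data, passing the limit was not always enough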
Target sequence (Q15084 whole entry, looked up): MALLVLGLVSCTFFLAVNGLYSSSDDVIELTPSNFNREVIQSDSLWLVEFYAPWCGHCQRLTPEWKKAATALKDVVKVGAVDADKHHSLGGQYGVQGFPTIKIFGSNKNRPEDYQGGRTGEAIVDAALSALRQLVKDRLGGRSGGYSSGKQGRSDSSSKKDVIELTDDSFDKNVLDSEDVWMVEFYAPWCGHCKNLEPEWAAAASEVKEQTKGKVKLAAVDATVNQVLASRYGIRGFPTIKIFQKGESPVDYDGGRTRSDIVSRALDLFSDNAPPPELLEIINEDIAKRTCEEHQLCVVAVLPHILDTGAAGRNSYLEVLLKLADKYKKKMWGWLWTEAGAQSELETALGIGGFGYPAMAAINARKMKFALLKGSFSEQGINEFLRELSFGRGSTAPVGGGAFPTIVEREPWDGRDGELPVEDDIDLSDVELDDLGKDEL
Numbers stand for hits; i = inactive; nt = not tested or not shown; + = active, no number. In the library only some 1.1% were active in any assay of this set; here they are far more common.

SMILES	PDI inh	CAL PDZ FP-1	CAL PDZ FP-2	Rin1 Abl inh	ERAP1 inh	ERp5 inh
COCCSc1nc2c(c(=O)[nH]c(=O)n2C)n1Cc1cccc(C)c1	i	i	nt	11.2	i	i
CC(=O)Nc1ccc(NC(=O)CSc2nnc(NC(=O)C3CC3)s2)cc1	i	i	i	i	i	i
COc1ccccc1NC(=O)Cn1c([N+](=O)[O-])cnc1C	i	i	64	i	i	i
Nc1nonc1-n1nnc(C(=O)N/N=C/c2ccc(O)cc2)c1COc1ccc(F)cc1	i	i	i	i	i	i
C[C@H]1CN([C@@H](C)CO)C(=O)Cc2cc(NC(=O)C3CC3)ccc2O[C@@H]1CN(C)C(=O)Nc1ccc(C(F)(F)F)cc1	nt	nt	nt	nt	i	i
CC(=O)N(C)C[C@H]1Oc2cc(-c3ccccc3)ccc2S(=O)(=O)N([C@@H](C)CO)C[C@H]1C	nt	nt	nt	nt	i	i
COc1ccccc1C(=O)NNC(=O)C12CC3CC(CC(C3)C1)C2	i	i	i	i	i	i
CCOc1cc(N2CCOCC2)c(OCC)cc1NC(=O)C1CCCC1	i	i	i	i	nt	nt
CCCNC(=O)Nc1ccc2c(c1)C(=O)N(C)[C@@H]1CC[C@H](CC(=O)NC3CCC3)O[C@H]1CO2	nt	nt	nt	nt	i	i
COc1cc(OC)cc(C(=O)NNC(=O)c2ccc3c(c2)OCCO3)c1	i	i	nt	i	i	i
COc1ccc2c3c([nH]c2c1)[C@H](CO)N(Cc1cccc(F)c1)CC31CCN(C(C)=O)CC1	nt	nt	nt	nt	i	i
CC(=O)Nc1sc(NC(=O)c2ccc(C)cc2)nc1-c1cccs1	i	nt	73	i	nt	nt
COc1ccc(CNC(=O)CCS(=O)(=O)c2ccc3c(c2)oc(=O)n3C)cc1	i	i	i	i	i	i
Cc1ccc(N/N=C(\C#N)C(=N)N2CCCCCC2)cc1	i	i	30	i	i	i
COCC#Cc1cnc2c(c1)C(=O)N([C@@H](C)CO)C[C@H](C)[C@@H](CN(C)C(=O)NC1CCCC1)O2	nt	nt	nt	nt	i	50
CCOc1cccc(-c2c(C(=O)N/N=C/c3ccco3)nnn2-c2nonc2N)c1	i	i	i	i	nt	nt
N#Cc1ccc(CSc2nc(N)cc(N)n2)cc1	i	i	72	i	i	i
COc1cc(C2C=C(c3cccs3)Nc3ncnn32)cc(OC)c1OC (centres undefined)	i	i	33	i	nt	nt
CSc1ccccc1NC(=O)CN1CCN(S(=O)(=O)c2ccccc2[N+](=O)[O-])CC1	i	i	+	i	i	i
Cc1noc(C)c1COc1cccc(C(=O)OCCOc2ccc(F)cc2)c1	i	nt	i	i	nt	nt
COc1ccc2c3c(n(C)c2c1)[C@H](CO)NCC31CCN(Cc2ccc(-c3ccccn3)cc2)CC1	nt	nt	nt	nt	i	i
Cc1ccc(-c2nnc(SCC(N)=O)n2C)cc1	i	i	i	i	i	i
COc1ccc(-c2csc(N(Cc3ccco3)C(=O)c3cccs3)n2)cc1	i	191.2	i	i	i	i
COc1ccc(CN(C)C[C@H]2OCCCC[C@H](C)Oc3ccc(NS(=O)(=O)c4ccc(F)cc4)cc3C(=O)N([C@H](C)CO)C[C@H]2C)cc1	nt	nt	nt	nt	i	i
COc1cc(/C=C2\SC(=S)N(CC(=O)O)C2=O)ccc1OC(=O)c1ccco1	i	i	i	i	i	i
SMILES	PDI inh	CAL PDZ FP-1	CAL PDZ FP-2	Rin1 Abl inh	ERAP1 inh	ERp5 inh
C=CCn1c(NC(=O)c2ccco2)nc2ccccc21	i	61	94	i	i	i
C[C@@H]1CN([C@H](C)CO)C(=O)c2cccc(NC(=O)Nc3ccc4c(c3)OCO4)c2O[C@@H]1CN(C)CC1CCCCC1	nt	nt	nt	nt	i	i
COc1cc(/C=N/NC(=S)NCC2CCCO2)cc(OC)c1OC (centres undefined)	i	i	36	i	nt	i
Cc1cc(C)c(S(=O)(=O)NCc2ccc3c(c2)OCO3)c(C)c1	i	nt	69.3	i	i	i
CC(=N)C1=C(O)CC(c2ccccc2)CC1=O (centres undefined)	i	i	nt	i	i	i
Cc1ccc(S(=O)(=O)Nc2ccc3c(c2)nc(CCN2CCOCC2)n3C)cc1	i	i	32	i	nt	i
COc1ccc(NC2CCCN(C(=O)c3csc(C(C)C)n3)C2)cc1 (centres undefined)	i	i	92.7	i	i	i
COCCOCC(O)CN1CCN(c2ccccc2)CC1 (centres undefined)	i	i	32	i	nt	nt
COc1ccc(NC(=O)c2ccc(CNS(=O)(=O)c3cccc(OC)c3)cc2)cc1	i	i	37.6	i	nt	nt
O=C(COC(=O)CCCN1C(=O)c2ccccc2C1=O)Nc1ncc(Cl)cc1Cl	i	i	40	i	nt	nt
C[C@H]1CN([C@@H](C)CO)C(=O)Cc2cc(NC(=O)Nc3cccc4ccccc34)ccc2O[C@H]1CN(C)C(=O)Nc1ccc(C(F)(F)F)cc1	nt	nt	nt	nt	i	i
Cc1c(Br)ccc(NC(=O)CCN2C(=O)C3C4CCC(C4)C3C2=O)c1C (centres undefined)	i	i	32	i	nt	nt
C[C@H](CO)N1C[C@H](C)[C@H](CN(C)Cc2ccncc2)Oc2ncc(C#Cc3ccccc3)cc2C1=O	nt	nt	nt	nt	i	i
CCC(=O)N(C)C[C@H]1Oc2ncc(-c3cccc(OC)c3)cc2C(=O)N([C@@H](C)CO)C[C@H]1C	nt	nt	nt	nt	i	i
CN(C)C1(CNC(=O)C2CCC(=O)N(CCc3ccc(Cl)cc3)C2)CCCCC1 (centres undefined)	i	88	i	i	i	i
Cc1cc2oc(=O)cc(-c3cc4ccccc4o3)c2cc1O	i	i	i	i	i	i
Cc1ccccc1-n1nnnc1SCC(=O)c1c(N)n(C)c(=O)n(C)c1=O	i	i	32	i	i	i
COc1n[nH]c(C(=O)Nc2nc3ccccc3s2)c1[N+](=O)[O-]	i	i	65.6	i	i	i
COc1ccc(-n2c(Cc3cccn3C)nnc2SCC(=O)Nc2cccc(Cl)c2)cc1	nt	i	i	i	i	i
Cc1cc2nc(SC(C)C(=O)O)[nH]c2cc1C (centres undefined)	i	i	+	i	nt	nt
CC(C)(C)N1NC2(CCCCC2)NC1=S	i	i	i	i	i	i
COCCn1c(=N)c(C(=O)NCc2ccco2)cc2c(=O)n3cc(C)ccc3nc21	i	i	i	i	66	i
COc1ccc(CCNC(=O)Cc2ccsc2)cc1	i	i	37.0	i	i	i
Cc1cccn2c(=O)c3cc(C(=O)NCCN4CCOCC4)c(=N)n(CCCN4CCOCC4)c3nc12	i	i	i	i	35	i
COc1cc(NC(=O)c2ccco2)c(OC)cc1NC(=O)c1cc(OC)c(OC)c(OC)c1	i	i	97	i	nt	nt
COc1ccc(CCNC(=O)Cn2c(=O)n(-c3ccc(F)cc3F)c(=O)c3sccc32)cc1OC	i	nt	32	i	nt	i
Cc1cccc(S(=O)(=O)N2C[C@@H](O)COC[C@H]3O[C@H](CC(=O)NCCCN4CCOCC4)CC[C@@H]32)c1	nt	nt	nt	nt	i	i
C=CCN(c1ccc(F)cc1)S(=O)(=O)c1cc(C(=O)OCC(=O)N(C)C2CCS(=O)(=O)C2)ccc1Cl (centres undefined)	i	i	39.5	i	i	i
COc1cccc(S(=O)(=O)N2CC3(CCN(C)CC3)c3c([nH]c4cc(OC)ccc34)[C@H]2CO)c1	nt	nt	nt	nt	i	i
